Assay results: ChEMBL document CHEMBL3627646, “Synthesis and biological activity of amino acid derivatives of avarone and its model compound” (Bioorg Med Chem, 2015)
In brackets after ≈: the same amount, converted by molar mass. Activity calls are given as the source filed them. The calls are words filed in the database; no cut-off is given here.

Experiments:
Staphylococcus aureus = assay: Antibacterial activity against Staphylococcus aureus ATCC 6538 after 24 hrs by microbroth double dilution method; type: functional; details: ATCC 6538, 24 h
Method in brief: (§1)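 Microbroth double dilution in Mueller Hinton broth; compound stock 10 mg/mL in DMSO serially halved across rows. Wells inoculated with 10 μL culture at 10^6 cells/mL, incubated 37 °C for 24 h. Amikacin row as positive control, DMSO row as negative control. MIC taken as lowest concentration inhibiting bacterial growth.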

Artemia salina = assay: Cytotoxicity in Brine shrimp assessed as nauplii mortality after 24 hrs; type: organism-based; details: in vivo
Method in brief: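 Artemia salina eggs hatched in aerated tap water with dried yeast at 18–20 °C under illumination for 48 h, and freshly hatched nauplii were used. Compounds in DMSO (0.01–1 mg) were added to 950 µL artificial seawater containing 10–20 nauplii, with 5% final DMSO. After 24 h under illumination at room temperature, dead and surviving nauplii were counted and statistically analysed.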

[1] = Cytotoxicity against human Fem-X cells assessed as cell survival after 72 hrs by MTT assay; type: functional, cell-based
Method in brief: (§2)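 Cells seeded (HeLa 2000, MDA-MB-453 3000, others 5000 per well), treated 24 h later (K562 after 2 h). Five double-diluted final concentrations, 200–12.5 μM, from 10 mM DMSO stocks, in RPMI-1640 with 10% FBS, pH 7.2, 72 h. MTT 4 h at 37 °C, SDS added, A570 read next day. Survival relative to medium control; IC50 from survival curves; triplicate; cisplatin positive control.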

Bacillus subtilis = assay: Antibacterial activity against Bacillus subtilis ATCC 6633 after 24 hrs by microbroth double dilution method; type: functional; details: ATCC 6633, 24 h; method in brief: as §1
Saccharomyces cerevisiae = assay: Antifungal activity against Saccharomyces cerevisiae ATCC 9763 after 24 hrs by microbroth double dilution method; type: functional; details: ATCC 9763, 24 h
Candida albicans = assay: Antifungal activity against Candida albicans ATCC 10231 after 24 hrs by microbroth double dilution method; type: functional; details: ATCC 10231, 24 h
Proteus hauseri = assay: Antibacterial activity against Proteus hauseri ATCC 13315 after 24 hrs by microbroth double dilution method; type: functional; details: ATCC 13315, 24 h; method in brief: as §1
Clostridium sporogenes = assay: Antibacterial activity against Clostridium sporogenes ATCC 19404 after 24 hrs by microbroth double dilution method; type: functional; details: ATCC 19404, 24 h; method in brief: as §1
Salmonella enterica = assay: Antibacterial activity against Salmonella enterica ATCC 13076 after 24 hrs by microbroth double dilution method; type: functional; details: ATCC 13076, 24 h; method in brief: as §1
A549 = assay: Cytotoxicity against human A549 cells assessed as cell survival after 72 hrs by MTT assay; type: functional, cell-based; details: A549, 72 h; method in brief: as §2
HeLa [2] = assay: Cytotoxicity against human HeLa cells assessed as cell survival after 72 hrs by MTT assay; type: functional, cell-based; method in brief: as §2
Micrococcus flavus = assay: Antibacterial activity against Micrococcus flavus ATCC 10240 after 24 hrs by microbroth double dilution method; type: functional; details: ATCC 10240, 24 h; method in brief: as §1
K562 = assay: Cytotoxicity against human K562 cells assessed as cell survival after 72 hrs by MTT assay; type: functional, cell-based; details: K562, 72 h; method in brief: as §2
MDA-MB-453 = assay: Cytotoxicity against human MDA-MB-453 cells assessed as cell survival after 72 hrs by MTT assay; type: functional, cell-based; details: MDA-MB-453, 72 h; method in brief: as §2
Aspergillus brasiliensis = assay: Antifungal activity against Aspergillus brasiliensis ATCC 16404 after 24 hrs by microbroth double dilution method; type: functional; details: ATCC 16404, 24 h
Kocuria rhizophila = assay: Antibacterial activity against Kocuria rhizophila ATCC 9341 after 24 hrs by microbroth double dilution method; type: functional; details: ATCC 9341, 24 h; method in brief: as §1
Escherichia coli = assay: Antibacterial activity against Escherichia coli ATCC 25922 after 24 hrs by microbroth double dilution method; type: functional; details: ATCC 25922, 24 h; method in brief: as §1
Pseudomonas aeruginosa = assay: Antibacterial activity against Pseudomonas aeruginosa ATCC 9027 after 24 hrs by microbroth double dilution method; type: functional; details: ATCC 9027, 24 h; method in brief: as §1
Micrococcus luteus = assay: Antibacterial activity against Micrococcus luteus ATCC 4698 after 24 hrs by microbroth double dilution method; type: functional; details: ATCC 4698, 24 h; method in brief: as §1
MRC5 = assay: Cytotoxicity against human MRC5 cells assessed as cell survival after 72 hrs by MTT assay; type: cell-based; details: MRC5, 72 h; method in brief: as §2
HeLa [3] = assay: Cell cycle arrest in human HeLa cells assessed as reduction in G1 phase at IC50 after 24 hrs using propidium iodide staining by cytofluorometric analysis; type: functional, cell-based
Method in brief: (§3)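 Trypsinized, fixed in ice-cold 70% ethanol then held at −20 °C at least one week. Treated with RNase 100 µg/mL at 37 °C 30 min, stained with PI 40 µg/mL at least 30 min. Flow cytometry on ≥10,000 cells.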

HeLa [4] = assay: Cell cycle arrest in human HeLa cells assessed as accumulation at sub-G1 phase after 24 hrs using propidium iodide staining by cytofluorometric analysis; type: functional, cell-based; method in brief: as §3
HeLa [5] = assay: Cell cycle arrest in human HeLa cells assessed as accumulation at G2/M phase at 2 time IC50 after 24 hrs using propidium iodide staining by cytofluorometric analysis; type: functional, cell-based; method in brief: as §3
HeLa [6] = assay: Cell cycle arrest in human HeLa cells assessed as accumulation at G2/M phase at IC50 after 24 hrs using propidium iodide staining by cytofluorometric analysis; type: functional, cell-based; method in brief: as §3
HeLa [7] = assay: Cell cycle arrest in human HeLa cells assessed as accumulation at sub-G1 phase at IC50 after 24 hrs using propidium iodide staining by cytofluorometric analysis; type: functional, cell-based; method in brief: as §3
HeLa [8] = assay: Cell cycle arrest in human HeLa cells assessed as reduction in G1 phase at 2 time IC50 after 24 hrs using propidium iodide staining by cytofluorometric analysis; type: functional, cell-based; method in brief: as §3
HeLa [9] = assay: Cell cycle arrest in human HeLa cells assessed as accumulation at G2/M phase after 24 hrs using propidium iodide staining by cytofluorometric analysis; type: functional, cell-based; method in brief: as §3
HeLa [10] = assay: Cell cycle arrest in human HeLa cells assessed as accumulation at sub-G1 phase at 2 time IC50 after 24 hrs using propidium iodide staining by cytofluorometric analysis; type: functional, cell-based; method in brief: as §3

CC(C)C[C@H](NC1=CC(=O)C=C(C(C)(C)C)C1=O)C(=O)O
MIC (Staphylococcus aureus): 266 µM (≈ 78 µg/mL) | LC50 (Artemia salina): 104.8 ppm | IC50 [1]: 39.4 µM | MIC (Bacillus subtilis): 2130 µM (≈ 625 µg/mL) | MIC (Saccharomyces cerevisiae): 133 µM (≈ 39 µg/mL) | MIC (Candida albicans): 536 µM (≈ 157 µg/mL) | MIC (Proteus hauseri): 2130 µM (≈ 625 µg/mL) | MIC (Clostridium sporogenes): 2130 µM (≈ 625 µg/mL) | MIC (Salmonella enterica): 2130 µM (≈ 625 µg/mL) | IC50 (A549): 97.9 µM | IC50 (HeLa [2]): 57.2 µM | MIC (Micrococcus flavus): 2130 µM (≈ 625 µg/mL) | IC50 (K562): 76.5 µM | IC50 (MDA-MB-453): 84.9 µM | MIC (Aspergillus brasiliensis): 1070 µM (≈ 313 µg/mL) | MIC (Kocuria rhizophila): 2130 µM (≈ 625 µg/mL) | MIC (Escherichia coli): 266 µM (≈ 78 µg/mL) | MIC (Pseudomonas aeruginosa): 4260 µM (≈ 1250 µg/mL) | MIC (Micrococcus luteus): 266 µM (≈ 78 µg/mL) | IC50 (MRC5): > 200 µM

CC(C)(C)C1=CC(=O)C(N2CCC[C@H]2C(=O)O)=CC1=O
MIC (Staphylococcus aureus): 567 µM (≈ 157 µg/mL) | LC50 (Artemia salina): 883.4 ppm | IC50 [1]: 87.3 µM | MIC (Bacillus subtilis): 1130 µM (≈ 313 µg/mL) | MIC (Saccharomyces cerevisiae): 567 µM (≈ 157 µg/mL) | MIC (Candida albicans): 567 µM (≈ 157 µg/mL) | MIC (Proteus hauseri): 2260 µM (≈ 626 µg/mL) | MIC (Clostridium sporogenes): 2260 µM (≈ 626 µg/mL) | MIC (Salmonella enterica): 2260 µM (≈ 626 µg/mL) | IC50 (A549): 186 µM | IC50 (HeLa [2]): 44.9 µM | MIC (Micrococcus flavus): 2260 µM (≈ 626 µg/mL) | IC50 (K562): 49.2 µM | IC50 (MDA-MB-453): 67.2 µM | MIC (Aspergillus brasiliensis): 2260 µM (≈ 626 µg/mL) | MIC (Kocuria rhizophila): 2260 µM (≈ 626 µg/mL) | MIC (Escherichia coli): 567 µM (≈ 157 µg/mL) | MIC (Pseudomonas aeruginosa): 2260 µM (≈ 626 µg/mL) | MIC (Micrococcus luteus): 567 µM (≈ 157 µg/mL) | IC50 (MRC5): > 200 µM

CC1=CCC[C@H]2[C@](C)(CC3=CC(=O)C=C(N[C@@H](C)C(=O)O)C3=O)[C@@H](C)CC[C@]12C
MIC (Staphylococcus aureus): 49.1 µM (≈ 19.6 µg/mL) | LC50 (Artemia salina): 129.4 ppm | IC50 [1]: 10.3 µM | MIC (Bacillus subtilis): 195 µM (≈ 78.1 µg/mL) | MIC (Saccharomyces cerevisiae): 195 µM (≈ 77.9 µg/mL) | MIC (Candida albicans): 6.13 µM (≈ 2.45 µg/mL) | MIC (Proteus hauseri): 393 µM (≈ 157 µg/mL) | MIC (Clostridium sporogenes): 195 µM (≈ 77.9 µg/mL) | MIC (Salmonella enterica): 195 µM (≈ 78.1 µg/mL) | IC50 (A549): 54.3 µM | IC50 (HeLa [2]): 11.7 µM | MIC (Micrococcus flavus): 195 µM (≈ 78.1 µg/mL) | IC50 (K562): 15.8 µM | IC50 (MDA-MB-453): 14.7 µM | MIC (Aspergillus brasiliensis): 1560 µM (≈ 624 µg/mL) | MIC (Kocuria rhizophila): 1570 µM (≈ 626 µg/mL) | MIC (Escherichia coli): 49.1 µM (≈ 19.6 µg/mL) | MIC (Pseudomonas aeruginosa): 195 µM (≈ 78.1 µg/mL) | MIC (Micrococcus luteus): 97.7 µM (≈ 39.1 µg/mL) | IC50 (MRC5): 157 µM

CC1=CCC[C@H]2[C@](C)(CC3=CC(=O)C(N4CCC[C@H]4C(=O)O)=CC3=O)[C@@H](C)CC[C@]12C
MIC (Staphylococcus aureus): 91.5 µM (≈ 39 µg/mL) | LC50 (Artemia salina): 706.6 ppm | IC50 [1]: 39.6 µM | MIC (Bacillus subtilis): 183 µM (≈ 77.9 µg/mL) | MIC (Saccharomyces cerevisiae): 45.8 µM (≈ 19.5 µg/mL) | MIC (Candida albicans): 23 µM (≈ 9.79 µg/mL) | MIC (Proteus hauseri): 183 µM (≈ 77.9 µg/mL) | MIC (Clostridium sporogenes): 369 µM (≈ 157 µg/mL) | MIC (Salmonella enterica): 183 µM (≈ 77.9 µg/mL) | IC50 (A549): 49.2 µM | IC50 (HeLa [2]): 36.2 µM | MIC (Micrococcus flavus): 183 µM (≈ 77.9 µg/mL) | IC50 (K562): 35.4 µM | IC50 (MDA-MB-453): 60.6 µM | MIC (Aspergillus brasiliensis): 735 µM (≈ 313 µg/mL) | MIC (Kocuria rhizophila): 735 µM (≈ 313 µg/mL) | MIC (Escherichia coli): 91.5 µM (≈ 39 µg/mL) | MIC (Pseudomonas aeruginosa): 183 µM (≈ 77.9 µg/mL) | MIC (Micrococcus luteus): 91.5 µM (≈ 39 µg/mL) | IC50 (MRC5): 96 µM

CC1=CCC[C@H]2[C@](C)(CC3=CC(=O)C=C(N[C@@H](C(=O)O)C(C)C)C3=O)[C@@H](C)CC[C@]12C
MIC (Staphylococcus aureus): 22.9 µM (≈ 9.81 µg/mL) | LC50 (Artemia salina): 50.5 ppm | IC50 [1]: 11.4 µM | MIC (Bacillus subtilis): 91.3 µM (≈ 39.1 µg/mL) | Activity (HeLa [3]): Active | MIC (Saccharomyces cerevisiae): 368 µM (≈ 157 µg/mL) | MIC (Candida albicans): < 2.88 µM | Activity (HeLa [4]): Dose-dependent effect | MIC (Proteus hauseri): 183 µM (≈ 78.1 µg/mL) | MIC (Clostridium sporogenes): 91.3 µM (≈ 39.1 µg/mL) | MIC (Salmonella enterica): 183 µM (≈ 78.1 µg/mL) | IC50 (A549): 23.8 µM | IC50 (HeLa [2]): 10.9 µM | MIC (Micrococcus flavus): 91.3 µM (≈ 39.1 µg/mL) | IC50 (K562): 7.78 µM | Activity (HeLa [5]): Active | IC50 (MDA-MB-453): 8.01 µM | Activity (HeLa [6]): Active | Activity (HeLa [7]): Active | Activity (HeLa [8]): Active | MIC (Aspergillus brasiliensis): 164 µM (≈ 70.2 µg/mL) | MIC (Kocuria rhizophila): 1460 µM (≈ 626 µg/mL) | MIC (Escherichia coli): 22.9 µM (≈ 9.81 µg/mL) | MIC (Pseudomonas aeruginosa): 91.3 µM (≈ 39.1 µg/mL) | Activity (HeLa [9]): Dose-dependent effect | MIC (Micrococcus luteus): 22.9 µM (≈ 9.81 µg/mL) | Activity (HeLa [10]): Active | IC50 (MRC5): 85.4 µM
